Rows were chosen to be rich in hits. Some 4.1% of all compounds tested hit in one or more screens of this group.
TAG inh: inhibitors of triacylglycerol accumulation; H9c2 cells, Nile Red lipid (TAG) fluorescence; cells loaded with 200 µM oleic acid; inhibition, % at 12.5 µM; 230,000 tested, 0.66% active; AID 651582;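 active means pattern-corrected inhibition of lipid staining of at least 50% with the nuclear-stain viability signal not falling by more than 50%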;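 further: 0% = DMSO wells and 100% = triacsin C control wells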
TbMetRS inhib: blocks T. brucei methionyl-tRNA synthetase activity; purified T. brucei MetRS, ATP depletion, Kinase-Glo luminescence; inhibition, % at 11.9 µM; 360,000 tested, 0.4% active; AID 624268;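 active means inhibition above a per-plate cutoff of the control wells' mean inhibition plus 3 SD, cut at about 5.5% in these data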;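 further: 0% = DMSO wells median and 100% = median of wells with control inhibitor compound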
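Dosing: 11.9 µM compound single dose, 0.9% DMSO; Assay system: purified T. brucei MetRS enzyme; Measured by: Kinase-Glo luciferase luminescence reporting remaining unconsumed ATP; Schedule: 15 min plus 2 h at 25 °C.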
Efflux pump inh: blocks antifungal efflux pumps in multiplex yeast assay; S. cerevisiae Candida pump triplex, Nile Red efflux; inhibition, % at 10 µM; 330,000 tested, 0.44% active;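 active means plate passing quality check with inhibition over a set limit, or well fluorescence over plate mean plus 4 SD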;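 further: Nile Red retained in pooled yeast measured as flow cytometry median fluorescence; 0% = buffer negative control and 100% = Enniatin B positive control; higher means more Nile Red kept so more efflux inhibition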
AHR activator: activators of human aryl hydrocarbon receptor; AHR-responsive luciferase reporter cells, luminescence; activation, % at 5 µM; 320,000 tested, 2.5% active; AID 2796; in the data active means activation above about 47%;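 further: 0% = vehicle wells and 100% = reference agonist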
SMARCA2 activ: increases SMARCA2 function in MMTV reporter cells | MG213 cells, MMTV-luciferase reporter, dexamethasone, overnight | activation, % at 9.1 µM | 370,000 tested, 1% active | AID 652017; in the data active means activation above about 7.8%;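 further: 0% = vehicle wells and 100% = reference activator wells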
TAG conf: triacylglycerol accumulation inhibition, confirmation. 990 tested, 71% active. inhibition, % at 12.5 µM. shares compounds with TAG inh. H9c2 lipid accumulation, Nile Red fluorescence; cells loaded with 200 µM oleic acid;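 active means mean inhibition across replicates of 40% or more; inactive means mean inhibition below 40%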;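 further: plate controls were DMSO only wells for no effect and Triacsin C treated wells for full effect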
Starred values were filed as active, the others as inactive; x = no result given.

SMILES	TAG inh	TbMetRS inhib	Efflux pump inh	AHR activator	SMARCA2 activ	TAG conf
COC(=O)[C@]12C[C@H](CC(=O)NCc3ccc(C)o3)C(=O)N(CCC3=CCCCC3)C1=C[C@H](COCc1ccccc1)O[C@@H]2C	x	x	x	x	-2	x
NC(Cc1ccc(O)cc1)C(=O)NN=Cc1ccccc1Cl (stereo not drawn)	x	x	x	x	-1	x
Cc1cccc(NC(=O)CSc2cccc3cccnc23)c1	59*	-1	0	6	1	-14
O=C(CSc1nc2ccc(Nc3nc(N4CCOCC4)nc(N4CCOCC4)n3)cc2s1)Nc1ccccc1F	73*	0	0	x	-2	78*
Cc1ccc(CNC(=O)c2ccc(N3CCC4(CC3)CC(c3ccccc3)=NO4)c(NC(=O)c3ccc(Br)cc3)c2)cc1	55*	0	0	1	0	56*
Cc1noc(C)c1COc1cccc(C(=O)OCC(=O)N2CC(=O)Nc3ccccc32)c1	66*	-1	0	4	0	89*
COCCN1Cc2cccc(C(=O)Nc3cccc(-c4nc5ccccc5[nH]4)c3)c2C1=O	80*	-1	0	8	6	89*
Nc1c(Cl)cc(-c2csc(N3CCCC3c3nc4cc(Cl)c(N5CCCCC5)cc4n3CCOCCO)n2)cc1Cl (stereo not drawn)	75*	0	0	42	-1	81*
CCOc1cc2c(cc1O)CCC1C2CCC2(C)C(O)CCC12 (stereo not drawn)	73*	0	x	x	0	57*
CCCSc1ccc2nc(NC(=O)OC)[nH]c2c1	58*	0	0	54*	1	60*
O=c1[nH]c(CSc2ncnc3sccc23)nc2cc(C(F)(F)F)ccc12	1	1	0	15	-4	x
CCOC(=O)c1c(NC(C)=O)sc2c(OCC(O)CN(CC)CC)c(Br)ccc12 (stereo not drawn)	69*	-1	0	4	4	47*
O=C(CSc1nc2ccccc2nc1N1CCOCC1)N1CCN(S(=O)(=O)c2cccc([N+](=O)[O-])c2)CC1	x	x	x	x	1	x
C[C@@H]1CN([C@H](C)CO)C(=O)c2c(c3ccccc3n2C)-c2ccccc2CO[C@H]1CN(C)Cc1ccc(Oc2ccccc2)cc1	59*	1	x	x	-6	74*
O=C(CN1CCN(CCN2C(=O)c3cccc4cccc(c34)C2=O)CC1)c1ccc(F)cc1	x	1	0	31	1	x
CCCCCCSc1cc(-c2nc3ccc(Cl)cn3c2NC2CCCCC2)ccc1OC	66*	0	0	3	0	44*
O=C(NNS(=O)(=O)c1cc(Cl)cc(Cl)c1)c1sccc1-n1cccc1	-8	1	0	35	-1	x
CCCc1cc(C(=O)N/N=C/c2ccc(CC)s2)c2ccccc2n1	56*	0	0	41	-3	61*
COc1ccc(-c2cnnc(N/N=C/c3ccc(-c4ccc([N+](=O)[O-])cc4)o3)n2)cc1	63*	0	x	x	-1	61*
c1ccc(-n2ncc3c2ncn2nnnc32)cc1	x	-1	0	3	-2	x
CC(C)CNS(=O)(=O)c1ccc(CCC(=O)Nc2cc(Cl)ccc2Oc2ccccc2)cc1	55*	3	0	4	-1	36
O=C(C[C@H]1C(=O)N(CCc2ccccc2)C[C@@H]1Cc1ccccc1)Nc1ccc(Br)cc1	-5	4	x	x	-1	x
CNC(=O)c1ccc(-c2sc3nc(N4CCOCC4)c4c(c3c2N)CCCC4)o1	51*	0	0	21	-2	74*
O=C(O)c1cccc(Nc2nc(N3CCOCC3)nc(N3CCOCC3)n2)c1	x	0	0	1	-1	x
Cc1ccccc1CN1CCCCC(NC(=O)c2cccc([N+](=O)[O-])c2)C1=O (stereo not drawn)	x	x	x	x	-3	x
SMILES	TAG inh	TbMetRS inhib	Efflux pump inh	AHR activator	SMARCA2 activ	TAG conf
O=C1OCCN1C(=O)[C@H]1[C@H](c2ccc(Cl)cc2)C(c2ccc(F)cc2)=NN1c1ccc(Br)cc1	105*	-3	1	x	-4	10
CC(C)c1ccc(Nc2nc(N3CCOCC3)nc(N3CCOCC3)n2)cc1	74*	0	x	x	-2	91*
Cc1ccccc1C(=O)NC1CCCCN(Cc2cccc(C(F)(F)F)c2)C1=O (stereo not drawn)	x	x	x	x	-3	x
COc1ccc(Cl)cc1NC(=O)CSc1nnc(COc2ccccc2)n1N	54*	0	0	18	1	30
COc1cccc(NC(=O)CSCC(=O)O)c1	x	-2	0	0	1	x
CC(=O)Nc1ccc(SC[C@H](CC(C)C)N2CCN(CC(C)C)CCC2=O)cc1	67*	-1	0	8	1	1

Screening results as filed in PubChem.
